Data reported in ChEMBL document CHEMBL5512642, “Novel triterpenoid pyrones, phthalimides and phthalates are selectively cytotoxic in CCRF-CEM cancer cells - Synthesis, potency, and mitochondrial mechanism of action” (Eur J Med Chem, 2024).
Active and inactive are the calls of the source. The rule behind the calls is not given here.

How the values were obtained:
[1] = test system: CCRF-CEM; experiment: Cytotoxicity against human CCRF-CEM cells assessed as reduction in cell viability incubated for 72 hrs by MTS assay; assay type: functional, cell-based
[2] = test system: CEM-DNR; experiment: Cytotoxicity against human CEM-DNR cells assessed as reduction in cell viability incubated for 72 hrs by MTS assay; assay type: functional, cell-based
[3] = test system: K562; experiment: Cytotoxicity against human K562 cells assessed as reduction in cell viability incubated for 72 hrs by MTS assay; assay type: functional, cell-based; details: K562, 72 h
[4] = Cytotoxicity against human K562-Tax cells assessed as reduction in cell viability incubated for 72 hrs by MTS assay; assay type: functional, cell-based
[5] = test system: A549; experiment: Cytotoxicity against human A549 cells assessed as reduction in cell viability incubated for 72 hrs by MTS assay; assay type: functional, cell-based; details: A549, 72 h
[6] = test system: HCT-116; experiment: Cytotoxicity against human HCT-116 cells assessed as reduction in cell viability incubated for 72 hrs by MTS assay; assay type: functional, cell-based; details: HCT-116, 72 h
[7] = test system: HCT 116 TP53(-/-); experiment: Cytotoxicity against human HCT116-p53-null cells assessed as reduction in cell viability incubated for 72 hrs by MTS assay; assay type: functional, cell-based
[8] = test system: U2OS; experiment: Cytotoxicity against human U2OS cells assessed as reduction in cell viability incubated for 72 hrs by MTS assay; assay type: functional, cell-based
[9] = Cytotoxicity against human BJ cells assessed as reduction in cell viability incubated for 72 hrs by MTS assay; assay type: toxicity, cell-based
[10] = Cytotoxicity against human MRC5 cells assessed as reduction in cell viability incubated for 72 hrs by MTS assay; assay type: toxicity, cell-based
[11] = Stability in human plasma assessed as compound remaining measured 15 mins by RF-MS analysis; assay type: ADME, cell-free; details: read-out: Stability
Outline: (§1)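 Compounds incubated in human plasma in vitro for up to 2 h. Percent remaining sampled at 15, 30, 60 and 120 min. Run in triplicate.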

[12] = Stability in human plasma assessed as compound remaining measured 30 mins by RF-MS analysis; assay type: ADME, cell-free; details: read-out: Stability; outline: as §1
[13] = Stability in human plasma assessed as compound remaining measured 60 mins by RF-MS analysis; assay type: ADME, cell-free; details: read-out: Stability; outline: as §1
[14] = Stability in human plasma assessed as compound remaining measured 120 mins by RF-MS analysis; assay type: ADME, cell-free; details: read-out: Stability; outline: as §1
[15] = Plasma protein binding in human assessed as fraction bound at 10 uM by rapid equilibrium dialysis based RF-MS analysis; assay type: ADME, cell-free; details: read-out: PPB (converted)
Outline: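 Human plasma protein binding measured by equilibrium dialysis and reported as percent fraction bound. Run in triplicate.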

[16] = Apparent permeability of the compound in MDCK-MDR1 cells at 10 uM incubated for 1 hr by RF-MS analysis; assay type: ADME, cell-based, Canis lupus familiaris; details: dog
Outline: (§2)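 Caco-2 and MDCK-MDR1 monolayers; transport measured in both directions, apical→basolateral and basolateral→apical. Efflux ratio taken from the two directions; ER > 2 counted as active efflux. Compound recovery reported. Cell-based permeability runs done in duplicate.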

[17] = Efflux ratio of apparent permeability across basolateral to apical side over apical to basolateral side in MDCK-MDR1 cells; assay type: ADME, cell-based, Canis lupus familiaris; details: dog; outline: as §2
[18] = Apparent permeability of the compound across apical to basolateral side in MDCK-MDR1 cells assessed as compound recovery at 10 uM incubated for 1 hr by RF-MS analysis; assay type: ADME, cell-based, Canis lupus familiaris; details: dog, read-out: Activity; outline: as §2
[19] = Metabolic stability in human liver microsomes assessed as compound remaining at measured at 15 mins in presence of NADPH by RF-MS analysis; assay type: ADME, Microsome; details: read-out: Stability
Outline: (§3)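 Human liver microsomes with NADPH cofactor to assess phase I oxidation. Compound remaining sampled at 15, 30 and 60 min; intrinsic clearance derived and categorized. Run in triplicate.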

[20] = Metabolic stability in human liver microsomes assessed as compound remaining at measured at 30 mins in presence of NADPH by RF-MS analysis; assay type: ADME, Microsome; details: read-out: Stability; outline: as §3
[21] = Metabolic stability in human liver microsomes assessed as compound remaining at measured at 60 mins in presence of NADPH by RF-MS analysis; assay type: ADME, Microsome; details: read-out: Stability; outline: as §3
[22] = Apparent permeability of the compound in human Caco-2 cells; assay type: ADME, cell-based; outline: as §2
[23] = Efflux ratio of apparent permeability across basolateral to apical side over apical to basolateral side in human Caco-2 cells; assay type: ADME, cell-based; outline: as §2
[24] = Apparent permeability of the compound across apical to basolateral side in human Caco-2 cells assessed as compound recovery; assay type: ADME, cell-based; details: read-out: Activity; outline: as §2
[25] = test system: CCRF-CEM; experiment: Induction of apoptosis in human CCRF-CEM cells assessed as viable cells at 1 time IC50 incubated for 24 hrs by Annexin V and propidium iodide staining based flow cytometry analysis (reference value: 98%); assay type: functional
[26] = test system: CCRF-CEM; experiment: Induction of apoptosis in human CCRF-CEM cells assessed as early apoptotic cells at 1 time IC50 incubated for 24 hrs by Annexin V and propidium iodide staining based flow cytometry analysis (reference value: 1.4%); assay type: functional
[27] = test system: CCRF-CEM; experiment: Induction of apoptosis in human CCRF-CEM cells assessed as late apoptotic cells at 1 time IC50 incubated for 24 hrs by Annexin V and propidium iodide staining based flow cytometry analysis (reference value: 0.5%); assay type: functional
[28] = test system: CCRF-CEM; experiment: Induction of apoptosis in human CCRF-CEM cells assessed as necrotic cells at 1 time IC50 incubated for 24 hrs by Annexin V and propidium iodide staining based flow cytometry analysis (reference value: 0.1%); assay type: functional
[29] = test system: CCRF-CEM; experiment: Induction of apoptosis in human CCRF-CEM cells assessed as viable cells at 5 time IC50 incubated for 24 hrs by Annexin V and propidium iodide staining based flow cytometry analysis (reference value: 98%); assay type: functional
[30] = test system: CCRF-CEM; experiment: Induction of apoptosis in human CCRF-CEM cells assessed as early apoptotic cells at 5 time IC50 incubated for 24 hrs by Annexin V and propidium iodide staining based flow cytometry analysis (reference value: 1.4%); assay type: functional
[31] = test system: CCRF-CEM; experiment: Induction of apoptosis in human CCRF-CEM cells assessed as late apoptotic cells at 5 time IC50 incubated for 24 hrs by Annexin V and propidium iodide staining based flow cytometry analysis (reference value: 0.5%); assay type: functional
[32] = test system: CCRF-CEM; experiment: Induction of apoptosis in human CCRF-CEM cells assessed as necrotic cells at 5 time IC50 incubated for 24 hrs by Annexin V and propidium iodide staining based flow cytometry analysis (reference value: 0.; assay type: functional
[33] = test system: CCRF-CEM; experiment: Antimitotic activity against human CCRF-CEM cells assessed as decrease in cell division at 5 times of IC50; assay type: functional, cell-based
Outline: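 Mitotic fraction scored with the pH3 Ser10 marker and DNA synthesis with BrdU incorporation. For transcription, cells received a short BrU pulse after the 24 h pre-incubation. Read by flow cytometry against untreated cells.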

[34] = test system: CCRF-CEM; experiment: Induction of apoptosis in human CCRF-CEM cells assessed as reduction in Bcl-2 expression at 5 time of IC50 incubated for 24 hrs by Western blot analysis; assay type: functional, cell-based
Outline: (§4)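 Lysate 20 µg protein per lane on SDS-PAGE, transferred to nitrocellulose, blocked in 5% BSA/TBS-Tween. Probed overnight at 4 °C with anti-caspase-3, Bcl-2, Bcl-XL, β-actin, then HRP secondary 1 h. ECL chemiluminescence detection.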

[35] = test system: CCRF-CEM; experiment: Induction of apoptosis in human CCRF-CEM cells assessed as reduction in Bcl-XL expression at 5 time of IC50 incubated for 24 hrs by Western blot analysis; assay type: functional, cell-based; outline: as §4
[36] = test system: CCRF-CEM; experiment: Induction of mitochondrial membrane potential loss in human CCRF-CEM cells assessed as cells with depolarized mitochondria (P2 gate) by measuring green fluorescence intensity at 1 time IC50 incubated for 24 hrs by JC-1 staining based flow cytometry (reference value: 2.1%)
[37] = test system: CCRF-CEM; experiment: Induction of mitochondrial membrane potential loss in human CCRF-CEM cells assessed as cells with depolarized mitochondria (P2 gate) by measuring green fluorescence intensity at 5 time IC50 incubated for 24 hrs by JC-1 staining based flow cytometry (reference value: 2.1%)
[38] = test system: CCRF-CEM; experiment: Induction of apoptosis in human CCRF-CEM cells assessed as reduction in caspase-3 expression at 5 time of IC50 incubated for 24 hrs by Western blot analysis; assay type: functional, cell-based; outline: as §4

`C=C(C)[C@@H]1CC[C@]2(C(=O)O)CC[C@]3(C)[C@H](CC[C@@H]4[C@@]5(C)Cc6c(C(F)(F)F)cc(C(=O)OC)c(C(=O)OC)c6C(C)(C)[C@@H]5CC[C@]43C)[C@@H]12` gave an IC50 [1] of 3.8 µM, an IC50 [2] of over 50 µM and an IC50 [3] of 18 µM. For the same compound, the IC50 [4] was over 50 µM, the IC50 [5] was 18 µM and the IC50 [6] was 23 µM. For the same compound, the IC50 [7] was 13 µM, the IC50 [8] was 17 µM and the IC50 at 72 h [9] was over 50 µM. It also gave an IC50 at 72 h [10] of over 50 µM, a remaining at 0.25 h [11] of 103% and a remaining at 0.5 h [12] of 96.7%. The remaining at 1 h [13] was 96.2%, the remaining at 2 h [14] was 93.8% and the fraction unbound at 10 µM [15] was 0.184. It also gave a Papp at 1 h, 10 µM [16] of 4.46 ×10⁻⁶ cm/s, an efflux ratio [17] of 6.95 and a recovery at 1 h, 10 µM [18] of 71.2%. The remaining at 0.25 h [19] was 91%, the remaining at 0.5 h [20] was 102% and the remaining at 1 h [21] was 76%. It also gave a Papp [22] of 1.73 ×10⁻⁶ cm/s, an efflux ratio [23] of 5.62 and a recovery [24] of 75.8%. The Activity [25] was 92.9%, the Activity [26] was 4.3% and the Activity [27] was 2.8%. For the same compound, the Activity [28] was 0%, the Activity [29] was 87.3% and the Activity [30] was 8.5%. For the same compound, the Activity [31] was 4.2%, the Activity [32] was 0% and the Activity [33] was “Active”. For the same compound, the Activity [34] was “Active”, the Activity [35] was “Active” and the Activity [36] was 2.4%. For the same compound, the Activity [37] was 38.1%.
With `C=C(C)[C@@H]1CC[C@]2(C(=O)O)CC[C@]3(C)[C@H](CC[C@@H]4[C@@]5(C)CC6=C(C7C(=O)N(c8ccccc8)C(=O)C7C=C6C(F)(F)F)C(C)(C)[C@@H]5CC[C@]43C)[C@@H]12` (stereo partly specified) the IC50 [1] was 4.2 µM, the IC50 [2] was 20 µM and the IC50 [3] was 25 µM. The IC50 [4] was 9.7 µM, the IC50 [5] was 9.7 µM and the IC50 [6] was 7.8 µM. The IC50 [7] was 12 µM, the IC50 [8] was 7.6 µM and the IC50 at 72 h [9] was over 50 µM. It also gave an IC50 at 72 h [10] of 28 µM, a remaining at 0.25 h [11] of 100% and a remaining at 0.5 h [12] of 92.7%. It also gave a remaining at 1 h [13] of 95.8%, a remaining at 2 h [14] of 101% and a fraction unbound at 10 µM [15] of 0.273. For the same compound, the Papp at 1 h, 10 µM [16] was 0.1 ×10⁻⁶ cm/s, the recovery at 1 h, 10 µM [18] was 94.1% and the remaining at 0.25 h [19] was 99%. The remaining at 1 h [21] was 79%, the Papp [22] was 0.04 ×10⁻⁶ cm/s and the recovery [24] was 86%. It also gave an Activity [25] of 92.5%, an Activity [26] of 4.3% and an Activity [27] of 3.2%. The Activity [28] was 0%, the Activity [29] was 91.8% and the Activity [30] was 5.2%. The Activity [31] was 2.9%, the Activity [32] was 0.1% and the Activity [38] was “Active”. For the same compound, the Activity [34] was “Active”, the Activity [35] was “Active” and the Activity [36] was 2%. For the same compound, the Activity [37] was 2.6%.
